Assay [1] relates to C6. Briefly: Cytotoxicity against rat C6 cells after 3 days by MTT assay. The assay is classed as functional, cell-based. The conditions noted are these: C6, 72 h. (In general: Tetrazolium assays rely on reduction of a dye to a coloured formazan, in cell work by metabolically active cells.)
Assay [2] is described as follows: Cytotoxicity against mouse P388D1 cells after 3 days by MTT assay. It is filed as functional, cell-based. The conditions noted are these: P388D1, 72 h.
A short description of assay [3]: Cytotoxicity against human CEM-DNR-bulk cells after 3 days by MTT assay. The assay is classed as functional, cell-based. The conditions noted are these: 72 h.
The subject of assay [4] is K562. Put plainly: Cytotoxicity against human K562 cells after 3 days by MTT assay. The assay is classed as functional, cell-based. The conditions noted are these: K562, 72 h.
Assay [5] is described as follows: Cytotoxicity against human U87MG cells after 3 days by MTT assay. The assay is classed as functional, cell-based, U-87MG ATCC. The conditions noted are these: U-87 MG, 72 h.
Assay [6] deals with EL4. Briefly: Cytotoxicity against mouse EL4 cells after 3 days by MTT assay. It is filed as functional, cell-based. The conditions noted are these: EL4, 72 h.
Assay [7] has as its system HT-29. Put plainly: Cytotoxicity against human HT-29 cells after 3 days by MTT assay. It is filed as functional, cell-based. The conditions noted are these: HT-29, 72 h.
The subject of assay [8] is CT26. Put plainly: Cytotoxicity against mouse CT26 cells after 3 days by MTT assay. It is filed as functional, cell-based. The conditions noted are these: CT26, 72 h.
In assay [9] the test system is L1210. Briefly: Cytotoxicity against mouse L1210 cells after 3 days by MTT assay. It is filed as functional, cell-based. The conditions noted are these: L1210, 72 h.
The subject of assay [10] is SK-MEL-2. Briefly: Cytotoxicity against human SK-MEL-2 cells after 3 days by MTT assay. It is filed as functional, cell-based. The conditions noted are these: SK-MEL-2, 72 h.
In assay [11] the test system is PC-3. Put plainly: Cytotoxicity against human PC3 cells after 3 days by MTT assay. It is filed as functional, cell-based. The conditions noted are these: PC-3, 72 h.
Assay [12] relates to SK-OV-3. Put plainly: Cytotoxicity against human SKOV3 cells after 3 days by MTT assay. The assay is classed as functional, cell-based. The conditions noted are these: SK-OV-3, 72 h.
In assay [13] the test system is LNCaP. Briefly: Cytotoxicity against human LNCAP cells after 3 days by MTT assay. The conditions noted are these: 72 h. The assay is classed as functional, cell-based.
In assay [14] the test system is SK-N-AS. Briefly: Cytotoxicity against human SK-N-AS cells after 3 days by MTT assay. It is filed as functional, cell-based. The conditions noted are these: 72 h.
Assay [15] has as its system BJ. Briefly: Cytotoxicity against human BJ cells after 3 days by MTT assay. The assay is classed as cell-based. The conditions noted are these: 72 h.
The test system of assay [16] is HPAC. Briefly: Cytotoxicity against human HPAC cells after 3 days by MTT assay. It is filed as functional, cell-based. The conditions noted are these: 72 h.
Assay [17] is described as follows: Cytotoxicity against human MES-SA cells after 3 days by MTT assay. It is filed as functional, cell-based. The conditions noted are these: 72 h.
The test system of assay [18] is MDA-MB-231. Briefly: Cytotoxicity against human MDA-MB-231 cells after 3 days by MTT assay. The assay is classed as functional, cell-based. The conditions noted are these: MDA-MB-231, 72 h.
In assay [19] the test system is MCF7. Put plainly: Cytotoxicity against human MCF7 cells after 3 days by MTT assay. The conditions noted are these: MCF7, 72 h. It is filed as functional, cell-based.
For assay [20], the system named is BV-173. Briefly: Cytotoxicity against human BV173 cells after 3 days by MTT assay. The assay is classed as functional, cell-based. The conditions noted are these: BV-173, 72 h.
For assay [21], the system named is HeLa. Briefly: Cytotoxicity against human HeLa cells after 3 days by MTT assay. The assay is classed as functional, cell-based. The conditions noted are these: 72 h.
In assay [22] the test system is K562. Briefly: Cytotoxicity against human paclitaxel resistant K562 cells after 3 days by MTT assay. The conditions noted are these: K562, 72 h. The assay is classed as functional, cell-based.
Assay [23] is described as follows: Cytotoxicity against human NCI-H146 cells after 3 days by MTT assay. The assay is classed as functional, cell-based. The conditions noted are these: NCI-H146, 72 h.
The test system of assay [24] is HCT-116. Briefly: Cytotoxicity against human HCT116 cells after 3 days by MTT assay. It is filed as functional, cell-based. The conditions noted are these: HCT-116, 72 h.
In assay [25] the test system is BT-549. Put plainly: Cytotoxicity against human BT549 cells after 3 days by MTT assay. The assay is classed as functional, cell-based. The conditions noted are these: BT-549, 72 h.
In assay [26] the test system is MT4. Briefly: Cytostatic activity against human MT4 cells after 5 days by SRB assay. The conditions noted are these: MT4, 120 h. The assay is classed as functional. Background: Sulforhodamine B stains cellular protein and so reports cell mass.
Assay [27] has as its system A549. Put plainly: Cytostatic activity against human A549 cells after 5 days by SRB assay. It is filed as functional. The conditions noted are these: A549, 120 h. An outline of the steps: (§1)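 Cells seeded per line density, overnight at 37 °C; day-zero plate TCA-fixed. 5-fold serial dilutions added, 5-day incubation; TCA fixation, 0.057% SRB in 1% acetic acid 30 min, dye dissolved in 10 mM Tris pH 10.5, A500. Growth relative to day-zero and untreated; GIC50 from sigmoidal dose–response fit; mean of two independent experiments.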

Assay [28] deals with PC-3. Put plainly: Cytostatic activity against human PC3 cells after 5 days by SRB assay. The conditions noted are these: PC-3, 120 h. The assay is classed as functional. An outline of the steps: as §1
In assay [29] the test system is DU-145. Put plainly: Cytostatic activity against human DU145 cells after 5 days by SRB assay. The conditions noted are these: DU-145, 120 h. It is filed as functional. Summed up: as §1
Assay [30] relates to NCI-H23. Briefly: Cytostatic activity against human NCI-H23 cells after 5 days by SRB assay. It is filed as functional. The conditions noted are these: NCI-H23, 120 h. An outline of the steps:
as §1

Assay [31] relates to HL-60. Put plainly: Cytotoxicity against human HL60 cells after 3 days by XTT assay. It is filed as functional, cell-based. The conditions noted are these: HL-60, 72 h. An outline of the steps: (§2)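 Suspension-grown cell lines, 3-day compound incubation; viability read by XTT metabolic assay; IC50 averaged from four independent experiments.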
For assay [32], the system named is CCRF-CEM. Briefly: Cytotoxicity against human CCRF-CEM cells after 3 days by XTT assay. The assay is classed as functional, cell-based. The conditions noted are these: 72 h. Summed up: as §2
Assay [33] in a line: Cytostatic activity against human Hs578 cells after 5 days by SRB assay. It is filed as functional. The conditions noted are these: Hs578, 120 h. Summed up: as §1
Assay [34] in a line: Cytotoxicity against human HeLaS3 cells after 3 days by XTT assay. The assay is classed as functional, cell-based. The conditions noted are these: HeLa S3, 72 h. Summed up: as §2
In assay [35] the test system is HCT-116. Put plainly: Cytostatic activity against human HCT116 cells after 5 days by SRB assay. The assay is classed as functional. The conditions noted are these: HCT-116, 120 h. Summed up: as §1
Assay [36] deals with BT-549. Briefly: Cytostatic activity against human BT549 cells after 5 days by SRB assay. The assay is classed as functional. The conditions noted are these: BT-549, 120 h. Summed up: as §1
The target in assay [37] is Adenosine kinase (Homo sapiens, UniProt P55263). Put plainly: Inhibition of human ADK using [3H]-adenosine by scintillation counting.
Sequence of Adenosine kinase (P55263 whole entry): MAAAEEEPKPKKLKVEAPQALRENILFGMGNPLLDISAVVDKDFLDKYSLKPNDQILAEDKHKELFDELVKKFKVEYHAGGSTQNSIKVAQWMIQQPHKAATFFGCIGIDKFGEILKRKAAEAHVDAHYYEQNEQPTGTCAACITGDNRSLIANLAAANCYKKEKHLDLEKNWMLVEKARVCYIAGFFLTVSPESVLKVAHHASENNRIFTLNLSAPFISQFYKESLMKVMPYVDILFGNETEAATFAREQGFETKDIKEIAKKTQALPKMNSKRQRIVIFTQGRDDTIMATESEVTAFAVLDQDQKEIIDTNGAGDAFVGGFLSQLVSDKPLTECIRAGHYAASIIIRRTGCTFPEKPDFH
Assay [38] has as its system MAT-Ly-Lu. Put plainly: Cytotoxicity against rat MAT-LyLu cells after 3 days by MTT assay. The assay is classed as functional, cell-based. The conditions noted are these: 72 h.
A short description of assay [39]: Inhibition of RNA polymerase 2 in human HeLaScribe nuclear extracts after 1 hr. The conditions noted are these: read-out: IC50. An outline of the steps: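 HeLaScribe nuclear extract transcription with CMV(+) template DNA, 3 mM MgCl2, 400 μM CTP/GTP/UTP, 25 μM [33P]ATP. Inhibitor preincubated 5 min at 30 °C, then 1 h at 30 °C. Products run on 6% urea–polyacrylamide gel; full-length transcript quantified; IC50 is 50% product decrease.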

The values below come from ChEMBL document CHEMBL1811802, “Synthesis and significant cytostatic activity of 7-hetaryl-7-deazaadenosines” (J Med Chem, 2011).

In general, IC50 refers to the concentration that gives 50% inhibition. Broadly, the GI50 is the concentration at which growth is held to half of that of the control.

Regarding `Nc1nc(Cl)nc2c1ncn2[C@H]1C[C@H](O)[C@@H](CO)O1` [CLADRIBINE], the IC50 in assay [1] is 9070 nM; in [2] it was 285 nM; in assay [3], 352 nM; in assay [4], 7690 nM; in assay [5], > 10000 nM; in [6], 848 nM. Also, the IC50 is 9440 nM in assay [7]; 131 nM in assay [8]; 393 nM in [9]; > 10000 nM in [10]; 8280 nM in assay [11]; > 10000 nM in [12]. Besides, the IC50 in [13] is > 10000 nM; in [14] it was > 10000 nM; in [15], > 10000 nM; in assay [16], 9320 nM; in assay [17], 165 nM; in assay [18] it was > 10000 nM. Also, the IC50 in [19] is 2350 nM; in [20], 0.8 nM; in [21] it was > 10000 nM; in assay [22], 170 nM; in assay [23], > 10000 nM; in assay [24], 9430 nM. In [25], this compound showed an IC50 of 123 nM.
Regarding `Nc1ncnc2c1c(-c1ccsc1)cn2[C@@H]1O[C@H](CO)[C@@H](O)[C@H]1O`, the GI50 in [26] is 124 nM; in [27] it was 16 nM; in assay [28] it was 1320 nM; in assay [29], 97 nM; in assay [30] it was 73 nM; in [33], 50 nM. Further, the values for the GI50 in [35] and in assay [36] were 7 nM and 28 nM, respectively. Also, the IC50 in [1] is 8290 nM; in assay [2], 76 nM; in assay [3], 110 nM; in [4] it was 67 nM; in assay [5] it was > 10000 nM; in [6] it was > 10000 nM. Moreover, the concentration for half-maximal inhibition (IC50) in assay [7] was 184 nM; in [31], 6620 nM; in [8], 225 nM; in [32] it was 110 nM; in assay [9], 199 nM; in assay [10] it was > 10000 nM. The half-inhibitory concentration (IC50) was > 10000 nM in [11]; > 10000 nM in [12]; 60 nM in assay [34]; 68 nM in assay [13]; > 10000 nM in [14]; > 10000 nM in assay [15]. Moreover, the 50% inhibitory concentration (IC50) is 110 nM in [16]; 76 nM in [17]; 82 nM in assay [18]; 7250 nM in assay [19]; 29 nM in [20]; 124 nM in assay [21]. Moreover, the IC50 in [22] is 93 nM; in assay [23], > 10000 nM; in assay [37], > 5000 nM; in [38] it was 525 nM; in assay [24], 194 nM; in [25] it was 120 nM.
For `Nc1ncnc2c1c(-c1ccoc1)cn2[C@@H]1O[C@H](COP(=O)(O)OP(=O)(O)OP(=O)(O)O)[C@@H](O)[C@H]1O`, in assay [39], the IC50 is > 400000 nM.
On the same count and under the same terms, next, `Nc1ncnc2c1ccn2[C@@H]1O[C@H](COP(=O)(O)OP(=O)(O)OP(=O)(O)O)[C@@H](O)[C@H]1O` [TUBERCIDIN TRIPHOSPHATE]: 93000 nM; `Nc1ncnc2c1c(-c1cccs1)cn2[C@@H]1O[C@H](COP(=O)(O)OP(=O)(O)OP(=O)(O)O)[C@@H](O)[C@H]1O`: 54000 nM.
